# Measured values taken from ChEMBL document CHEMBL3046679, “Design, synthesis, and biological activities of arylmethylamine substituted chlorotriazine and methylthiotriazine compounds” (J Agric Food Chem, 2011).
# Activity calls are given as the source filed them. The rule behind the calls is not given here.
# What was measured:
# Puccinia triticina [1] = assay: Fungicidal activity against Puccinia triticina assessed as inhibition of disease development in compound treated leaf pieces at 200 ppm relative to untreated control (wheat-curative); assay type: functional
# Outline: (§1)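 Curative wheat leaf-piece test against Puccinia triticina. Leaf pieces inoculated with spores first, then treated with formulated compound at 200, 60 or 20 ppm. Disease scored 3–9 days after inoculation as percent inhibition versus untreated controls. Values are the mean across replicates.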
# Puccinia triticina [2] = assay: Fungicidal activity against Puccinia triticina assessed as inhibition of disease development in compound treated leaf pieces at 200 ppm relative to untreated control (wheat-preventative); assay type: functional
# Outline: (§2)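 Preventative leaf-piece test on host tissue (tomato, vine, wheat or barley). Formulated compound applied at 200, 60 and 20 ppm before spore inoculation. Disease scored 3–9 days after inoculation, depending on the pathogen, as percent inhibition of disease development versus untreated controls. Values are the mean across replicates.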
# [3] = tested on: Blumeria graminis f. sp. tritici; assay: Fungicidal activity against Blumeria graminis f. sp. tritici assessed as inhibition of disease development in compound treated leaf pieces at 200 ppm relative to untreated control (wheat-preventative); assay type: functional
# Plasmopara viticola [4] = assay: Fungicidal activity against Plasmopara viticola assessed as inhibition of disease development in compound treated leaf pieces at 200 ppm relative to untreated control (grapevine-preventative); assay type: functional; outline: as §2
# Phytophthora infestans [5] = assay: Fungicidal activity against Phytophthora infestans assessed as inhibition of disease development in compound treated leaf pieces at 200 ppm relative to untreated control (tomato-preventative); assay type: functional; outline: as §2
# Phytophthora infestans [6] = assay: Fungicidal activity against Phytophthora infestans assessed as inhibition of mycelia growth at 200 ppm; assay type: functional, organism-based
# Zymoseptoria tritici = assay: Fungicidal activity against Zymoseptoria tritici assessed as inhibition of mycelia growth at 100 ppm; assay type: functional, organism-based
# Botrytis cinerea = assay: Fungicidal activity against Botryotinia fuckeliana assessed as inhibition of mycelia growth at 2 ppm; assay type: functional, organism-based
# Outline: (§3)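 Mycelial growth test in 96-well plates: compound incorporated into artificial growth medium at 2 ppm, two replicates per rate. Each well scored 99 for complete, 55 for partial or 0 for no inhibition. Values are the mean across replicates; azoxystrobin and prochloraz used as positive controls.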
# Fusarium graminearum = assay: Fungicidal activity against Fusarium graminearum assessed as inhibition of mycelia growth at 2 ppm; assay type: functional, organism-based; outline: as §3
# Alternaria solani [7] = assay: Fungicidal activity against Alternaria solani assessed as inhibition of mycelia growth at 2 ppm; assay type: functional, organism-based; outline: as §3
# Pythium dissimile = assay: Fungicidal activity against Pythium dissimile assessed as inhibition of mycelia growth at 2 ppm; assay type: functional, organism-based; outline: as §3
# Digitaria sanguinalis [8] = assay: Herbicidal activity against Digitaria sanguinalis (hairy crabgrass) assessed as growth inhibition at 1 kg/ha preemergence treatment by glasshouse test; assay type: functional; settings: pre-emergence, read-out: GI
# Outline: (§4)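 Glasshouse screen with pre- or postemergence application at 1.0 kg/ha. Result given as percent inhibition of plant growth; norflurazon and glyphosate used as controls.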
# Stellaria media [9] = assay: Herbicidal activity against Stellaria media assessed as growth inhibition at 1 kg/ha preemergence treatment by glasshouse test; assay type: functional; settings: pre-emergence, read-out: GI; outline: as §4
# Lolium perenne [10] = assay: Herbicidal activity against Lolium perenne (perennial ryegrass) assessed as growth inhibition at 1 kg/ha preemergence treatment by glasshouse test; assay type: functional; settings: pre-emergence, read-out: GI; outline: as §4
# Amaranthus retroflexus [11] = assay: Herbicidal activity against Amaranthus retroflexus assessed as growth inhibition at 1 kg/ha preemergence treatment by glasshouse test; assay type: functional; settings: pre-emergence, read-out: GI; outline: as §4
# Digitaria sanguinalis [12] = assay: Herbicidal activity against Digitaria sanguinalis (hairy crabgrass) assessed as growth inhibition at 1 kg/ha postemergence treatment by glasshouse test; assay type: functional; settings: post-emergence, read-out: GI; outline: as §4
# Stellaria media [13] = assay: Herbicidal activity against Stellaria media assessed as growth inhibition at 1 kg/ha postemergence treatment by glasshouse test; assay type: functional; settings: post-emergence, read-out: GI; outline: as §4
# Lolium perenne [14] = assay: Herbicidal activity against Lolium perenne (perennial ryegrass) assessed as growth inhibition at 1 kg/ha postemergence treatment by glasshouse test; assay type: functional; settings: post-emergence, read-out: GI; outline: as §4
# Amaranthus retroflexus [15] = assay: Herbicidal activity against Amaranthus retroflexus assessed as growth inhibition at 1 kg/ha postemergence treatment by glasshouse test; assay type: functional; settings: post-emergence, read-out: GI; outline: as §4
# Poa annua = assay: Herbicidal activity against Poa annua assessed as growth inhibition at 32 ppm by 96-well plate test; assay type: functional; settings: read-out: GI
# Outline: (§5)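 96-well plate herbicide screen: Arabidopsis thaliana at 10 ppm and Poa annua at 32 ppm, two replicates. Plates incubated seven days in a controlled-environment cabinet. Each replicate scored 0 (no visible effect) or 99 (herbicidal effect); values are the mean of the two. Atrazine used as reference.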
# Arabidopsis thaliana = assay: Herbicidal activity against Arabidopsis thaliana assessed as growth inhibition at 10 ppm by 96-well plate test; assay type: functional; settings: read-out: GI; outline: as §5
# Echinochloa crus-galli [16] = assay: Herbicidal activity against Echinochloa crus-galli (barnyard grass) at 1.5 kg/ha postemergence treatment measured after 10 days by glasshouse test; assay type: functional; settings: post-emergence, 240 h
# Outline: (§6)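 Glasshouse pre/postemergence test, each treatment in triplicate. Above-ground fresh weight measured 10 days after treatment. Result expressed as percent inhibition versus control, from 0 (no control) to 100 (complete control); glyphosate used as positive control.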
# Brassica napus [17] = assay: Herbicidal activity against Brassica napus (oilseed rape) at 1.5 kg/ha postemergence treatment measured after 10 days by glasshouse test; assay type: functional; settings: post-emergence, 240 h; outline: as §6
# Echinochloa crus-galli [18] = assay: Herbicidal activity against Echinochloa crus-galli (barnyard grass) at 1.5 kg/ha preemergence treatment measured after 10 days by glasshouse test; assay type: functional; settings: pre-emergence, 240 h; outline: as §6
# Brassica napus [19] = assay: Herbicidal activity against Brassica napus (oilseed rape) at 1.5 kg/ha preemergence treatment measured after 10 days by glasshouse test; assay type: functional; settings: pre-emergence, 240 h; outline: as §6
# Alternaria solani [20] = assay: Fungicidal activity against Alternaria solani assessed as inhibition of disease development in compound treated leaf pieces at 20 ppm relative to untreated control (tomato-preventative); assay type: functional; outline: as §2
# Pyrenophora teres [21] = assay: Fungicidal activity against Pyrenophora teres assessed as inhibition of disease development in compound treated leaf pieces at 20 ppm relative to untreated control (barley-preventative); assay type: functional; outline: as §2
# Parastagonospora nodorum = assay: Fungicidal activity against Phaeosphaeria nodorum assessed as inhibition of disease development in compound treated leaf pieces at 20 ppm relative to untreated control (wheat preventative); assay type: functional; outline: as §2
# Puccinia triticina [22] = assay: Fungicidal activity against Puccinia triticina assessed as inhibition of disease development in compound treated leaf pieces at 20 ppm relative to untreated control (wheat-curative); assay type: functional; outline: as §1
# Puccinia triticina [23] = assay: Fungicidal activity against Puccinia triticina assessed as inhibition of disease development in compound treated leaf pieces at 20 ppm relative to untreated control (wheat-preventative); assay type: functional; outline: as §2
# [24] = tested on: Blumeria graminis f. sp. tritici; assay: Fungicidal activity against Blumeria graminis f. sp. tritici assessed as inhibition of disease development in compound treated leaf pieces at 20 ppm relative to untreated control (wheat-preventative); assay type: functional
# Plasmopara viticola [25] = assay: Fungicidal activity against Plasmopara viticola assessed as inhibition of disease development in compound treated leaf pieces at 20 ppm relative to untreated control (grapevine-preventative); assay type: functional; outline: as §2
# Phytophthora infestans [26] = assay: Fungicidal activity against Phytophthora infestans assessed as inhibition of disease development in compound treated leaf pieces at 20 ppm relative to untreated control (tomato-preventative); assay type: functional; outline: as §2
# Alternaria solani [27] = assay: Fungicidal activity against Alternaria solani assessed as inhibition of disease development in compound treated leaf pieces at 60 ppm relative to untreated control (tomato-preventative); assay type: functional; outline: as §2
# Pyrenophora teres [28] = assay: Fungicidal activity against Pyrenophora teres assessed as inhibition of disease development in compound treated leaf pieces at 60 ppm relative to untreated control (barley-preventative); assay type: functional; outline: as §2
# Puccinia triticina [29] = assay: Fungicidal activity against Puccinia triticina assessed as inhibition of disease development in compound treated leaf pieces at 60 ppm relative to untreated control (wheat-curative); assay type: functional; outline: as §1
# Puccinia triticina [30] = assay: Fungicidal activity against Puccinia triticina assessed as inhibition of disease development in compound treated leaf pieces at 60 ppm relative to untreated control (wheat-preventative); assay type: functional; outline: as §2
# [31] = tested on: Blumeria graminis f. sp. tritici; assay: Fungicidal activity against Blumeria graminis f. sp. tritici assessed as inhibition of disease development in compound treated leaf pieces at 60 ppm relative to untreated control (wheat-preventative); assay type: functional
# Plasmopara viticola [32] = assay: Fungicidal activity against Plasmopara viticola assessed as inhibition of disease development in compound treated leaf pieces at 60 ppm relative to untreated control (grapevine-preventative); assay type: functional; outline: as §2
# Phytophthora infestans [33] = assay: Fungicidal activity against Phytophthora infestans assessed as inhibition of disease development in compound treated leaf pieces at 60 ppm relative to untreated control (tomato-preventative); assay type: functional; outline: as §2
# Alternaria solani [34] = assay: Fungicidal activity against Alternaria solani assessed as inhibition of disease development in compound treated leaf pieces at 200 ppm relative to untreated control (tomato-preventative); assay type: functional; outline: as §2
# Pyrenophora teres [35] = assay: Fungicidal activity against Pyrenophora teres assessed as inhibition of disease development in compound treated leaf pieces at 200 ppm relative to untreated control (barley-preventative); assay type: functional; outline: as §2
# Triticum aestivum [36] = assay: Phytotoxicity against Triticum aestivum (wheat) plant at 60 ppm; assay type: organism-based; settings: in vivo
# Triticum aestivum [37] = assay: Phytotoxicity against Triticum aestivum (wheat) plant at 200 ppm; assay type: organism-based; settings: in vivo
# Heliothis virescens = assay: Insecticidal activity against Lepidoptera Heliothis virescens (tobacco budworm) assessed as mortality at 1000 ppm by leaf-disk assay; assay type: functional, organism-based
# Outline: (§7)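 Leaf-disk assay at 1000 ppm, three replicates. Plates kept 5–9 days in controlled-environment cabinets. Mortality judged against untreated wells: 99 for significant mortality, 0 otherwise. Values are the mean of three; thiamethoxam and indoxacarb used as positive controls.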
# Aphididae = assay: Insecticidal activity against Aphididae (aphids) assessed as mortality at 1000 ppm by leaf-disk assay; assay type: functional, organism-based; outline: as §7
compound,measurement,setting,value
CC(C)Nc1nc(Cl)nc(NCc2ccc(Cl)nc2)n1,inhibition at 200 ppm,Puccinia triticina [1],100%
same,inhibition at 200 ppm,Puccinia triticina [2],100%
same,inhibition at 200 ppm,[3],90%
same,inhibition at 200 ppm,Plasmopara viticola [4],0%
same,inhibition at 200 ppm,Phytophthora infestans [5],0%
same,inhibition,Phytophthora infestans [6],inactive
same,inhibition,Zymoseptoria tritici,Active
same,inhibition,Botrytis cinerea,inactive
same,inhibition,Fusarium graminearum,inactive
same,inhibition,Alternaria solani [7],inactive
same,inhibition,Pythium dissimile,inactive
same,inhibition of growth at 1000 g/ha,Digitaria sanguinalis [8],0%
same,inhibition of growth at 1000 g/ha,Stellaria media [9],80%
same,inhibition of growth at 1000 g/ha,Lolium perenne [10],70%
same,inhibition of growth at 1000 g/ha,Amaranthus retroflexus [11],100%
same,inhibition of growth at 1000 g/ha,Digitaria sanguinalis [12],0%
same,inhibition of growth at 1000 g/ha,Stellaria media [13],100%
same,inhibition of growth at 1000 g/ha,Lolium perenne [14],80%
same,inhibition of growth at 1000 g/ha,Amaranthus retroflexus [15],100%
same,inhibition of growth at 32 ppm,Poa annua,0%
same,inhibition of growth at 10 ppm,Arabidopsis thaliana,99%
same,inhibition at 1500 g/ha,Echinochloa crus-galli [16],68.6%
same,inhibition at 1500 g/ha,Brassica napus [17],100%
same,inhibition at 1500 g/ha,Echinochloa crus-galli [18],68.9%
same,inhibition at 1500 g/ha,Brassica napus [19],100%
same,inhibition at 20 ppm,Alternaria solani [20],0%
same,inhibition at 20 ppm,Pyrenophora teres [21],0%
same,inhibition at 20 ppm,Parastagonospora nodorum,0%
same,inhibition at 20 ppm,Puccinia triticina [22],100%
same,inhibition at 20 ppm,Puccinia triticina [23],0%
same,inhibition at 20 ppm,[24],0%
same,inhibition at 20 ppm,Plasmopara viticola [25],0%
same,inhibition at 20 ppm,Phytophthora infestans [26],0%
same,inhibition at 60 ppm,Alternaria solani [27],0%
same,inhibition at 60 ppm,Pyrenophora teres [28],0%
same,inhibition at 60 ppm,Puccinia triticina [29],100%
same,inhibition at 60 ppm,Puccinia triticina [30],70%
same,inhibition at 60 ppm,[31],0%
same,inhibition at 60 ppm,Plasmopara viticola [32],0%
same,inhibition at 60 ppm,Phytophthora infestans [33],0%
same,inhibition at 200 ppm,Alternaria solani [34],0%
same,inhibition at 200 ppm,Pyrenophora teres [35],0%
same,Activity,Triticum aestivum [36],Toxic
same,Activity,Triticum aestivum [37],Toxic
same,mortality,Heliothis virescens,inactive
same,mortality,Aphididae,inactive
